Key:
[1] = L-cysteine reactivity in pH 7.3 phosphate buffer assessed as color change from red to orange at 5 mM measured after 1 min; type: physicochemical; conditions: pH 7.3, 1 min, 5000 µM
Method in brief: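 Agent at 5, 2.5 or 1 mM in phosphate buffer pH 7.3, mixed with L-Cys at twice the agent concentration (10, 5, 2 mM). Color change scored visually against agent-alone samples.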

DNA = assay: Induction of Escherichia coli pBR322 DNA cross-linking at 1 mM after 12 hrs in presence of GSH by agarose gel electrophoresis relative to control; type: nucleic-acid assay
Method in brief: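 Linearized pBR322 plasmid DNA in phosphate buffer pH 7.3 with 1 mM agent plus 2 mM GSH. Cross-linking resolved by denaturing alkaline agarose gel electrophoresis, untreated plasmid as control lane. Yield given as percent cross-linked DNA.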

[2] = Drug metabolism in pH 7.3 phosphate buffer saline assessed as 1,1'-(2-(2,4-dinitrophenylsulfonyloxy)-5-hydroxy-1,4-phenylene)bis(N,N,N-trimethylmethanaminium)iodide formation measured after 5 mins by 1H-NMR analysis
[3] = Glycine reactivity in DMSO-d6/D2O mixture assessed as 1,4-Dihydroxy-2, 5-di-(trimethylammonium iodide-methyl)phenyl formation at 5 mM by 1H-NMR analysis
[4] = Beta-alanine reactivity in DMSO-d6/D2O mixture assessed as 1,4-Dihydroxy-2, 5-di-(trimethylammonium iodide-methyl)phenyl formation at 5 mM by 1H-NMR analysis
[5] = L-arginine reactivity in DMSO-d6/D2O mixture assessed as 1,4-Dihydroxy-2, 5-di-(trimethylammonium iodide-methyl)phenyl formation at 5 mM by 1H-NMR analysis
[6] = Drug metabolism in pH 7.3 phosphate buffer saline assessed as 2, 4-dinitrobenzene sulfonic acid formation measured immediately by 1H-NMR analysis
[7] = L-proline reactivity in DMSO-d6/D2O mixture assessed as 1,4-Dihydroxy-2, 5-di-(trimethylammonium iodide-methyl)phenyl formation at 5 mM by 1H-NMR analysis
[8] = L-valine reactivity in DMSO-d6/D2O mixture assessed as 1,4-Dihydroxy-2, 5-di-(trimethylammonium iodide-methyl)phenyl formation at 5 mM by 1H-NMR analysis
[9] = Drug metabolism in pH 7.3 phosphate buffer saline assessed as 1,4-Dihydroxy-2, 5-di-(trimethylammonium iodide-methyl)phenyl formation measured after 0.5 to 6 hrs by 1H-NMR analysis
[10] = Stability of the compound under electrospray ionisation mass spectra condition; type: physicochemical
[11] = Stability in pH 7.3 phosphate buffer saline measured within 1.5 hrs by 1H-NMR analysis; type: physicochemical; conditions: pH 7.3, 1.5 h

Compound | Drug metabolism [1] | Activity (DNA) [%] | Stability [10] | also measured
Cc1cc(C[N+](C)(C)C)c(OS(=O)(=O)c2ccc([N+](=O)[O-])cc2[N+](=O)[O-])c(C[N+](C)(C)C)c1.[I-].[I-] | Metabolite_Detected | 0 | – | –
C[N+](C)(C)Cc1cc(OS(=O)(=O)c2ccc([N+](=O)[O-])cc2[N+](=O)[O-])c(C[N+](C)(C)C)cc1OS(=O)(=O)c1ccc([N+](=O)[O-])cc1[N+](=O)[O-].[I-].[I-] | Metabolite_Detected | 34 | – | Drug metabolism [2]: Metabolite detected; Drug metabolism [3]: Metabolite not detected; Drug metabolism [4]: Metabolite not detected; Drug metabolism [5]: Metabolite not detected; Drug metabolism [6]: Metabolite detected; Drug metabolism [7]: Metabolite not detected; Drug metabolism [8]: Metabolite not detected
C[N+](C)(C)Cc1cc(OS(=O)(=O)c2ccc([N+](=O)[O-])cc2[N+](=O)[O-])c(C[N+](C)(C)C)cc1O | – | – | – | Drug metabolism [9]: Metabolite not detected
Cc1cc(C[N+](C)(C)C)c(O)c(C[N+](C)(C)C)c1.[I-].[I-] | – | 0 | Unstable | –
C[N+](C)(C)Cc1cc(O)c(C[N+](C)(C)C)cc1O.[I-].[I-] | – | 43 | Unstable | –
C[N+](C)(C)Cc1cc(-c2ccc(O)c(C[N+](C)(C)C)c2)ccc1O.[I-].[I-] | – | 0 | Unstable | –
C[N+](C)(C)Cc1cc(-c2ccc(OS(=O)(=O)c3ccc([N+](=O)[O-])cc3[N+](=O)[O-])c(C[N+](C)(C)C)c2)ccc1OS(=O)(=O)c1ccc([N+](=O)[O-])cc1[N+](=O)[O-].[I-].[I-] | Metabolite_Detected | 0 | – | Stability [11]: Stable
